# Screens: PubChem, several laboratories
# PERK inh: blocks human PERK kinase. Q9NZJ5. CHO PERK-DD fusion, SEAP luminescence translation reporter. inhibition, % at 5.6 µM. 220,000 tested, 0.17% active. AID 1416;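 active = inhibition above the mean inhibition of all tested compounds plus 3 SD, set separately per screening campaign, cut at about 2.9% in these data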;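 also: PERK kinase domain activated by AP20187 dimerizer at 100 nM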
# HSV replic up: HSV replication enhancement; 220,000 tested, 0.005% active; AID 1956; HSV replication augmentation in cells, fold increase; maximum fold increase; in the data active = maximum fold increase above about 1.5; inconclusive = no clear call, values can overlap the other calls; tested in PC3 cells
# Autophagy mod: alters autophagy in cells; MEF GFP-LC3 puncta imaging; test concentration mostly 10 µM; calls only at 10 µM (by protocol); 190,000 tested, 0.98% active;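 active = percentage of spot-positive cells more than 3 SD above its plate mean, without a fluorescence outlier flag or 80% toxicity; inconclusive = no clear call, values can overlap the other calls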
# Dynein transport: blocks dynein driven cargo transport along microtubules. 3617.4 mouse cells, GR-EGFP nuclear translocation imaging; test concentration mostly 20 µM; stimulated with dexamethasone, 1 µM; active compounds read low. z-score, hits read low. 220,000 tested, 0.47% active;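 active = plate z-score of nuclear minus cytoplasmic receptor signal below a set negative limit, without overly bright fluorescence or cell loss, cut at about -3.5 in these data, passing the limit was not always enough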;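 also: z-score of nuclear minus cytoplasmic ring GR-EGFP intensity difference per well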
#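 Buffer or medium – tet-free medium with charcoal-stripped serum · Signal – automated 10x imaging of fixed Hoechst-stained cells · Also added – dexamethasone agonist, 1.0 µM final, for 30 min · Incubation – induction 48 h, compound 1 h, agonist 30 min · Read-out – GR-EGFP nuclear translocation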
# HKDC1 inh: HKDC1 (human) hexokinase inhibition | AID 493160 | Q2TB90 | recombinant HKDC1, G6PDH/diaphorase resazurin coupled fluorescence | 340,000 tested, 0.16% active | inhibition, % at 20 µM;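 active = inhibition above about 35% when tested at 20 µM, limit read from the data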
# Target sequence (Q2TB90 whole entry, looked up): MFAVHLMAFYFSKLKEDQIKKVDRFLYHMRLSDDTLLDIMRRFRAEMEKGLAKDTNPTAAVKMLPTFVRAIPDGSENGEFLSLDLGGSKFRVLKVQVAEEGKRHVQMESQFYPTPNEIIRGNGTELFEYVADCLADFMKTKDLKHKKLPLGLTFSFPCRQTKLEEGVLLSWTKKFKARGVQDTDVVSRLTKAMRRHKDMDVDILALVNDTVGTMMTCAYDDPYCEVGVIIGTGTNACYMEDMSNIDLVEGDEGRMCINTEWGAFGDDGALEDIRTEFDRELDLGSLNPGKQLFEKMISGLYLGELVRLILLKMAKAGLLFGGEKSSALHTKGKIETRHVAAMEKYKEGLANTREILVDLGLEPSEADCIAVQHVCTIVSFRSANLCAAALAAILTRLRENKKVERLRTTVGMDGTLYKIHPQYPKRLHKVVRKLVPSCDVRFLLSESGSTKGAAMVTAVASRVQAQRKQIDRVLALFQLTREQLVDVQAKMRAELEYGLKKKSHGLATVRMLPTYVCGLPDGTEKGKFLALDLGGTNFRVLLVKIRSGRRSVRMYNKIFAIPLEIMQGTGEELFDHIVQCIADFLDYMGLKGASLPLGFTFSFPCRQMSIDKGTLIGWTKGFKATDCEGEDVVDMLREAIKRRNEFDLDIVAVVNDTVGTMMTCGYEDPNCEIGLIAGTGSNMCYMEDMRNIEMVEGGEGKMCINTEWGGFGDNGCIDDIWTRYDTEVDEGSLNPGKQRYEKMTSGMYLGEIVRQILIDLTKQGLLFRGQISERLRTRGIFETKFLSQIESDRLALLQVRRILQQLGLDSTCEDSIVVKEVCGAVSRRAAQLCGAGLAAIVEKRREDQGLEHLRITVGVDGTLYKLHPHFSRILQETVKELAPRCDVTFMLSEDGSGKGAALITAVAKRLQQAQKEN
#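 Material – in-house recombinant HK5 (HKDC1) enzyme · Quantity – HKDC1 at 5 µg/mL · Buffer or medium – pH 8.0 Tris buffer with 10 mM MgCl2 · Reagent – glucose with 1 mM ATP · Dosing – single 20 µM dose · Times – reaction time 90 min, room temperature, protected from light · Technique – resorufin fluorescence at 613 nm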
# Tb hexokinase: T. brucei hexokinase 1 inhibition; recombinant TbHK1, G6PDH-coupled NADH A340; inhibition, % at 10 µM; 220,000 tested, 0.11% active; AID 1430;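 active = inhibition of 50% or more in the single-dose primary screen; inactive = inhibition below 50%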
# Dynein inh conf: dynein cargo transport inhibition, confirmation. shares compounds with Dynein transport. 3617.4 GR-EGFP nuclear translocation imaging, dexamethasone-induced. calls only at 20 µM. 1,000 tested, 69% active. AID 463116;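 active = inhibition of receptor movement into the nucleus at or above a set limit in both runs, with normal cell brightness and cell count; inconclusive = limit reached in only one run, brightness and count normal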;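 also: dexamethasone at 1 µM final in well for 30 min; nuclear minus cytoplasmic GR-EGFP mean intensity difference in channel 2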
# A number is an active result; - = inactive; ? = inconclusive; . = not tested or not shown; + = active, no number. Rows were chosen to be rich in hits. Some 1.2% of all compounds tested hit in one or more screens of this group.
SMILES,PERK inh,HSV replic up,Autophagy mod,Dynein transport,HKDC1 inh,Tb hexokinase,Dynein inh conf
CC(C(Sc1ccccc1N)c1ccccc1)[N+](=O)[O-] (configuration not stated),-,-,.,-5.5,-,-,+
COc1cc2c(cc1OC)C(C1C(=O)CC(C)(C)CC1=O)N(C(=O)CCl)CC2 (configuration not stated),-,-,-,-,-,-,.
COc1ccc(O)c(/C=N/c2sc(C)c(C)c2C#N)c1,-,-,-,-,-,-,.
COc1ccc(NC(=O)CN(C)C(=O)c2ccc(S(=O)(=O)Nc3ccccc3C)cc2)cc1,.,.,.,.,-,.,.
CC(C)COc1cc(=O)[nH]c(SCC(C)C)n1,-,-,-,-4.23,-,-,-
CCCn1c(SCC(=O)N2c3ccccc3CC2C)n[nH]c1=O (configuration not stated),.,.,.,.,-,.,.
Cn1c(SCC(=O)Nc2ccc3nc(SCC(=O)NC4CC4)sc3c2)nnc1-c1ccccc1,-,-,-,-,-,-,.
CC1CC(=Cc2ccc([N+](=O)[O-])cc2)C(=O)O1 (configuration not stated),.,.,.,.,-,.,.
COc1ccc(CNC(=O)Cn2nnc3ccccc3c2=O)cc1,-,-,.,-5.26,-,-,-
O=c1oc2cc(O)ccc2c2ccccc12,-,-,-,-,-,-,.
O=C(/C=C/c1ccccn1)c1ccc(Br)cc1O,-,-,-,-3.68,-,-,?
CCCN(CC(=O)Nc1ccccc1OC)C(=O)C1=COCCO1,.,.,.,.,-,.,.
Cc1cc(S(=O)(=O)Nc2cc(C)c(O)c(C)c2)c(C)s1,-,-,-,-3.99,-,-,-
COc1ccc(-c2oc(=O)c3cc(OC)c(OC)cc3c2-c2ccc3c(c2)OCO3)cc1,.,.,.,.,-,.,.
Cc1ccc(S(=O)(=O)N2CCOCC2)cc1NC(=O)COC(=O)c1ccc(Br)o1,.,.,.,.,-,.,.
Cc1cc(NC(=O)C2CCCCC2C(=O)O)ccc1NC(=O)c1ccccc1 (configuration not stated),.,.,.,.,-,.,.
Cc1ccccc1/C=N/NC(=O)Cn1cnc([N+](=O)[O-])n1,-,-,-,-,-,-,.
O=C(CCl)Nc1cc(-c2ccccc2)nn1-c1ccccc1,-,-,+,-4.85,-,-,+
Cc1ccc2cc(CN(CC3CCCO3)C(=S)NCc3ccco3)c(=O)[nH]c2c1 (configuration not stated),-,-,-,-3.55,-,-,-
CC(=O)/C(=C/c1ccccc1)C(=O)Nc1ccccc1C,-,-,-,-6.7,-,-,+
CSc1nnc(C2CCN(CC(=O)Nc3ccccc3N3CCOCC3)CC2)n1C(C)C,.,.,.,.,-,.,.
COc1cccc(/C(O)=C/c2nc3ccc(C(=O)NCCc4ccc(Cl)cc4)cc3[nH]c2=O)c1,-,-,+,-,-,-,+
CS(=O)(=O)c1ncc(Cl)c(C(=O)Nc2ccc3ccccc3c2)n1,-,-,-,-4.22,-,-,+
COc1ccc(N=C2S/C(=C\c3ccc(N4CCOCC4)o3)C(=O)N2CCc2c[nH]c3ccccc23)cc1,-,-,+,-,.,-,+
C/C(=N\NC(=O)C1CCCC1)c1ccc(Cl)cc1Cl,.,.,.,.,-,.,.
SMILES,PERK inh,HSV replic up,Autophagy mod,Dynein transport,HKDC1 inh,Tb hexokinase,Dynein inh conf
CN(C)S(=O)(=O)c1ccc(Cl)c(NC(=O)COC(=O)CCC2CCCCC2)c1,.,.,.,.,-,.,.
CCN(CC)c1nc2ccccc2nc1C(C#N)C(=O)NCCCOC (configuration not stated),-,-,-,-,-,-,.
CCOc1ccc(OCC(O)CNC2CCN(Cc3ccccc3)CC2)cc1 (configuration not stated),-,-,-,-,-,-,.
Cc1cccc(C2=NC(C(F)(F)F)(C(F)(F)F)c3c(n(-c4ccc(F)cc4)c(=O)[nH]c3=O)N2)c1,-,-,-,-3.74,-,-,-
CCN(CC)c1ccc(N=Cc2ccc(N(CC)CC)cc2O)cc1,-,-,-,-,-,-,.
CC(C)(c1ccccc1)c1ccc(OCC(O)CNC2CCN(Cc3ccccc3)CC2)cc1 (configuration not stated),-,-,+,-5,-,-,-
COc1cc(/C=C2/C(=O)c3cccc([N+](=O)[O-])c3C2=O)c(Br)cc1O,-,-,-,-3.52,-,-,-
Cc1ccc(-c2csc3nc(C)n(N)c(=O)c23)o1,-,-,-,-,-,-,.
COC(=O)c1ccc(NC(=O)Nc2cccc(F)c2)cc1,-,-,-,-,-,-,.
COCCCNC(=O)c1ccc2c3c(onc13)-c1ccccc1C2=O,-,-,.,-4.9,-,-,+
CCCc1nc2c(=O)n(C)c(=O)nc-2n(C)n1,-,-,-,-,-,-,.
CCc1cc(OCCCCNCc2ccccc2)ccc1Cl,-,-,-,-6.9,-,-,-
O=C(CN1C(=O)c2ccccc2C1=O)NC(Cc1ccccc1)C(=O)O (configuration not stated),.,.,.,.,-,.,.
CCOC(=O)/C=C/C(=O)Nc1ccccc1-c1ccccc1NC(=O)/C=C/C(=O)OCC,-,-,-,-4.13,-,-,+
COc1ccc(-n2nc(C#N)c(Cl)cc2=O)cc1,-,-,-,-5.86,-,-,+
CCOc1cc(C(=O)N2CCCN(C)CC2)cc(OCC)c1OCC,.,.,.,.,-,.,.
CCOc1cc(C=C(C(=O)OC)C(=O)OC)ccc1OCc1ccc([N+](=O)[O-])cc1,-,-,-,-5.7,-,-,+
CN(C(=O)c1cccc(NC(=O)Cc2cccc([N+](=O)[O-])c2)c1)C1CC1,.,.,.,.,-,.,.
COC(=O)c1cc(NC(=O)c2ccccc2)c(=O)oc1/C=C/Nc1ccc(Oc2ccccc2)cc1,-,?,-,-,-,-,-
